Among the data in ChEMBL document CHEMBL1153433, “Design and synthesis of 2-amino-4-methylpyridine analogues as inhibitors for inducible nitric oxide synthase and in vivo evaluation of [18F]6-(2-fluoropropyl)-4-methyl-pyridin-2-amine as a potential PET tracer for inducible nitric oxide synthase” (J Med Chem, 2009) are Drug uptake values, retold here.

SMILES strings stand for the structures.

The data set concerns Brain. The data set is described as follows: Biodistribution in LPS treated C57BL/6N mouse brain at 50 uCi/110 uL, iv administered 6 hrs […] LPS challenge measured after 5 mins post drug dose. The class given is ADME, organism-based. The settings on record: in vivo. The method, boiled down:
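Male C57BL/6N mice aged 6-8 weeks received E. coli O127:B8 LPS in PBS, 10 mg/kg i.v., 6 h before tracer. Tracer ~50 μCi in 10% ethanol/saline, i.v. tail vein. Sacrifice was at 5 min, 30 min, 1 h or 2 h post-injection. Organs were weighed and gamma-counted with injectate standards. Data are %ID/g, mean ± SD, n = 4.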

`Cc1cc(N)nc(CC(C)[18F])c1` (stereo unspecified) displayed a Drug uptake of 1.81 % ID/g.
